Reference: ChEMBL document CHEMBL1926663, “Identification of new aminoacid amides containing the imidazo[2,1-b]benzothiazol-2-ylphenyl moiety as inhibitors of tumorigenesis by oncogenic Met signaling” (Eur J Med Chem, 2012)
Activity calls are given as the source filed them. The calls are words filed in the database; no cut-off is given here.

Legend:
[1] = Chemical stability in methanol; type: physicochemical
[2] = target: Macrophage-stimulating protein receptor (Homo sapiens) (UniProt Q04912); experiment: Inhibition of TEL-fused RON-mediated mouse BA/F3 cell proliferation at 1 uM after 48 hrs by cell titre blue based spectrophotometry; conditions: BaF3
How it was run: (§1)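 Ba/F3 cells expressing active kinase forms, or IL3-dependent; 2×10^4 cells/well; 1/2 serial dilutions from 0 to 10 µM (text also gives 0.1–40 µM); 48 h at 37 °C; Cell Titer Blue; absorbance at 490 nm with cell-free blank for background; proliferation as % of untreated cells; triplicate.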

[3] = target: Hepatocyte growth factor receptor (Homo sapiens) (UniProt P08581); conditions: HepG2, 10 uM
MDCK [4] = experiment: Cytotoxicity against HGF-stimulated […] MDCK cells at biologically active concentration; type: cell-based
[5] = Cytotoxicity against cortical neurons assessed as reduction in cell viability at 100 uM after 24 hrs by Cell Titer-Glo luminescent assay; conditions: cortical neurone
How it was run: (§2)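 Primary embryonic cortical neuron and hepatocyte cultures exposed to compound for 24 h; viability read by Cell Titer Glo luminescence; quadruplicate.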

Hepatocyte = experiment: Cytotoxicity against hepatocytes assessed as reduction in cell viability at 100 uM after 24 hrs by Cell Titer-Glo luminescent assay; type: cell-based; how it was run: as §2
[6] = Chemical stability in solid state; type: physicochemical
GTL 16 [7] = experiment: Cytotoxicity against serum-starved human GTL16 cells assessed as reduction of cell survival after 48 hrs by Cell Titer-Glo luminescent assay; type: functional, cell-based
[8] = target: Hepatocyte growth factor receptor (Homo sapiens) (UniProt P08581); conditions: 10 uM
Mus musculus = experiment: Toxicity in human GTL16 cells xenografted nude mouse assessed as reduction of body weight at 10 to 30 mg/kg, ip administered for every 2 days for 21 days; type: organism-based; parameters: dose 10-30 mg/kg, route intraperitoneal; conditions: in vivo
[9] = Antitumor activity against human GTL16 cells xenografted in nude mouse assessed as reduction tumor weight at 10 to 30 mg/kg, ip administered for every 2 days for 21 days; type: functional, GTL 16; parameters: scale not given: the % may be the effect or the level left; conditions: dose mg/kg 10-30; route intraperitoneal
BT-474 [10] = experiment: Cytotoxicity against serum-starved human BT474 cells assessed as reduction of cell survival at 10 to 30 uM after 48 hrs by Cell Titer-Glo luminescent assay; type: functional, cell-based
How it was run: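 Cells were held in serum-free medium for 24 h, then exposed to compound for 48 h. Viability was read by CellTiter-Glo luminescence, and data come from three independent experiments run in duplicate. BT474 was routinely maintained in RPMI with 4 mM L-glutamine, 10% FBS and penicillin/streptomycin at 37 °C under 5% CO2.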

[11] = target: Hepatocyte growth factor receptor (Homo sapiens) (UniProt P08581); conditions: BaF3; 1 uM
BaF3 = experiment: Antiproliferative activity against IL3-stimulated mouse BA/F3 cells at 1 uM after 48 hrs by cell titre blue based spectrophotometry; type: functional; how it was run: as §1
[12] = target: Hepatocyte growth factor receptor (Homo sapiens) (UniProt P08581); conditions: 1 uM
[13] = Antitumor activity against human GTL16 cells xenografted in nude mouse assessed as reduction tumor weight at 10 mg/kg, ip administered for every 2 days for 21 days (reference value: 865.4 348.9 mg); type: functional, GTL 16; conditions: route intraperitoneal
[14] = Chemical stability in DMSO; type: physicochemical
MCF7 [15] = experiment: Cytotoxicity against serum-starved human MCF7 cells over-expressing ErbB2 cells assessed as reduction of cell survival at 10 to 30 uM after 48 hrs by Cell Titer-Glo luminescent assay; type: functional, cell-based
[16] = Antitumor activity against human GTL16 cells xenografted in nude mouse assessed as reduction tumor weight at 30 mg/kg, ip administered for every 2 days for 21 days (reference value: 865.4 348.9 mg); type: functional, GTL 16; conditions: route intraperitoneal
HepG2 [17] = experiment: Cytotoxicity against serum-starved human HepG2 cells assessed as reduction of cell survival after 48 hrs by Cell Titer-Glo luminescent assay; type: functional, cell-based
[18] = target: Epidermal growth factor receptor (Homo sapiens) (UniProt P00533); experiment: Inhibition of ErbB1 phosphorylation in human BT474 cells at 1 to 10 uM pretreated overnight prior to HGF stimulation by Western blot analysis; type: cell-based; conditions: BT-474
How it was run: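 BT-474 cells starved, pretreated overnight with compound at 1, 3, 10 µM, then HGF 20 ng/ml; total extracts immunoblotted for phospho-ErbBs; ERK as loading control.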

[19] = Chemical stability in chloroform; type: physicochemical
MDCK [20] = experiment: Cytotoxicity against HGF-stimulated […] MDCK cells at 50 to 100 fold higher biologically active concentration; type: cell-based
[21] = target: Hepatocyte growth factor receptor (Homo sapiens) (UniProt P08581); experiment: Inhibition of Met-mediated scattering in HGF-stimulated […] MDCK cells at 10 uM pre-incubated overnight prior to HGF stimulation for 24 hrs measured after 24 to 48 hrs; type: cell-based
How it was run: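 MDCK cells in DMEM with 2% FBS, 1000 cells/well, settled overnight; compounds 0.1–100 µM overnight at 37 °C, then HGF 20 ng/ml for 24 h; further 24–48 h; PBS wash, 4% PFA fix; scattered cells counted in 30 colonies; IC50 = 50% inhibition of scattering.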

GTL 16 [22] = experiment: Cytotoxicity against serum-starved human GTL16 cells at 2 uM after 48 hrs by Cell Titer-Glo luminescent assay; type: functional, cell-based
MCF7 [23] = experiment: Cytotoxicity against serum-starved human MCF7 cells over-expressing ErbB2 cells at 2 uM after 48 hrs by Cell Titer-Glo luminescent assay; type: functional, cell-based
HepG2 [24] = experiment: Cytotoxicity against serum-starved human HepG2 cells at 2 uM after 48 hrs by Cell Titer-Glo luminescent assay; type: functional, cell-based
BT-474 [25] = experiment: Cytotoxicity against serum-starved human BT474 cells at 2 uM after 48 hrs by Cell Titer-Glo luminescent assay; type: functional, cell-based
BT-474 [26] = experiment: Cytotoxicity against serum-starved human BT474 cells at 10 uM after 48 hrs by Cell Titer-Glo luminescent assay; type: functional, cell-based
MCF7 [27] = experiment: Cytotoxicity against serum-starved human MCF7 cells over-expressing ErbB2 cells at 10 uM after 48 hrs by Cell Titer-Glo luminescent assay; type: functional, cell-based
[28] = target: Hepatocyte growth factor receptor (Homo sapiens) (UniProt P08581); experiment: Inhibition of Met-mediated scattering in HGF-stimulated […] MDCK cells pre-incubated overnight prior to HGF stimulation for 24 hrs measured after 24 to 48 hrs; type: cell-based

| Structure (SMILES) | Stability [1] | Stability [6] | Stability [14] | Stability [19] | Activity (MDCK [4]) | Activity (MDCK [20]) | other results |
| --- | --- | --- | --- | --- | --- | --- | --- |
| O=C(Cc1cc(C(F)(F)F)cc(C(F)(F)F)c1)N[C@@H](Cc1ccccc1)C(=O)Nc1ccc(-c2cn3c(n2)sc2ccccc23)cc1 | Stable | Stable | Stable | Stable | Non-toxic | Toxic | inhibition [2]: Active; inhibition [3]: 30%; Activity [5]: 12%; Activity (Hepatocyte): 28%; Activity (GTL 16 [7]): Dose-dependent effect; inhibition [8]: 53%; Activity (Mus musculus): Non-toxic; Activity [9]: 70%; Activity (BT-474 [10]): inactive; inhibition [11]: Active; Activity (BaF3): Active; inhibition [12]: 21%; Activity [13]: 268.8 mg; Activity (MCF7 [15]): inactive; Activity [16]: 234.8 mg; Activity (HepG2 [17]): Dose-dependent effect; inhibition [18]: inactive |
| Cc1ccc(CC(=O)N[C@@H](Cc2ccccc2)C(=O)Nc2ccc(-c3cn4c(n3)sc3ccccc34)cc2)cc1 | Stable | Stable | Stable | Stable | Non-toxic | Toxic | inhibition [21]: 30% |
| Cc1ccc(C[C@H](NC(=O)Cc2cc(C(F)(F)F)cc(C(F)(F)F)c2)C(=O)Nc2ccc(-c3cn4c(n3)sc3ccccc34)cc2)cc1 | Stable | Stable | Stable | Stable | – | – | – |
| Cc1cc(C)cc(CC(=O)N[C@@H](Cc2ccccc2)C(=O)Nc2ccc(-c3cn4c(n3)sc3ccccc34)cc2)c1 | Stable | Stable | Stable | Stable | Non-toxic | Toxic | Activity (GTL 16 [7]): Dose-dependent effect; Activity (BT-474 [10]): inactive; Activity (MCF7 [15]): inactive; Activity (HepG2 [17]): Dose-dependent effect |
| Cc1cc(C)cc(CC(=O)N[C@H](Cc2ccccc2)C(=O)Nc2ccc(-c3cn4c(n3)sc3ccccc34)cc2)c1 | Stable | Stable | Stable | Stable | Non-toxic | Toxic | – |
| O=C(Cc1cc(C(F)(F)F)cc(C(F)(F)F)c1)N[C@@H](Cc1ccccc1)C(=O)Nc1ccc(-c2cn3c(n2)sc2cc(Br)ccc23)cc1 | Stable | Stable | Stable | Stable | Non-toxic | Toxic | – |
| Cc1[nH]c(/C=C2\C(=O)Nc3ccc(S(=O)(=O)N(C)c4cccc(Cl)c4)cc32)c(C)c1C(=O)N1CCN(C)CC1 | – | – | – | – | – | – | Activity (GTL 16 [22]): Active; Activity (MCF7 [23]): inactive; Activity (HepG2 [24]): Active; Activity (BT-474 [25]): inactive |
| COc1cc2ncnc(Nc3ccc(F)c(Cl)c3)c2cc1OCCCN1CCOCC1 | – | – | – | – | – | – | Activity (BT-474 [26]): Active; Activity (MCF7 [27]): Active |
| Cc1ccc(C[C@H](NC(=O)Cc2cc(C)cc(C)c2)C(=O)Nc2ccc(-c3cn4c(n3)sc3ccccc34)cc2)cc1 | Stable | Stable | Stable | Stable | – | – | – |
| Cc1cc(C)cc(CC(=O)N[C@@H](Cc2ccc(O)cc2)C(=O)Nc2ccc(-c3cn4c(n3)sc3ccccc34)cc2)c1 | Stable | Stable | Stable | Stable | – | – | – |
| O=C(Cc1cc(C(F)(F)F)cc(C(F)(F)F)c1)N[C@H](Cc1ccccc1)C(=O)Nc1ccc(-c2cn3c(n2)sc2ccccc23)cc1 | Stable | Stable | Stable | Stable | Non-toxic | Toxic | Activity (GTL 16 [7]): Dose-dependent effect; Activity (BT-474 [10]): inactive; Activity (MCF7 [15]): inactive; Activity (HepG2 [17]): Dose-dependent effect |
| Cc1cc(C)cc(CC(=O)NCC(=O)Nc2ccc(-c3cn4c(n3)sc3ccccc34)cc2)c1 | Stable | Stable | Stable | Stable | – | – | inhibition [28]: inactive |

The next lines start with results.

| Stability [1] | Stability [6] | Stability [14] | Stability [19] | Structure (SMILES) | Activity (MDCK [4]) | Activity (MDCK [20]) | other results |
| --- | --- | --- | --- | --- | --- | --- | --- |
| Stable | Stable | Stable | Stable | Cc1cc(C)cc(CC(=O)N[C@@H](Cc2ccccc2)C(=O)Nc2ccc(-c3cn4c5c(sc4n3)CN(Cc3ccccc3)CC5)cc2)c1 | – | – | – |
| Stable | Stable | Stable | Stable | C[C@@H](NC(=O)Cc1cc(F)cc(F)c1)C(=O)Nc1ccc(-c2cn3c4c(sc3n2)CCN(Cc2ccccc2)C4)cc1 | – | – | – |
| Stable | Stable | Stable | Stable | O=C(Cc1cc(F)cc(F)c1)NCCC(=O)Nc1ccc(-c2cn3c4c(sc3n2)CN(Cc2ccccc2)CC4)cc1 | – | – | – |
| Stable | Stable | Stable | Stable | Cc1cc(C)cc(CC(=O)N[C@@H](Cc2ccccc2)C(=O)Nc2ccc(-c3cn4c5c(sc4n3)CCCC5)cc2)c1 | – | – | – |
| Stable | Stable | Stable | Stable | O=C(Cc1cc(F)cc(F)c1)N[C@@H](CS)C(=O)Nc1ccc(-c2cn3c4c(sc3n2)CN(Cc2ccccc2)CC4)cc1 | – | – | – |
| Stable | Stable | Stable | Stable | Cc1cc(C)cc(CC(=O)N[C@H](Cc2ccccc2)C(=O)Nc2ccc(-c3cn4c5c(sc4n3)CN(Cc3ccccc3)CC5)cc2)c1 | – | – | – |
| Stable | Stable | Stable | Stable | O=C(Cc1cc(F)cc(F)c1)NCCC(=O)Nc1ccc(-c2cn3c4c(sc3n2)CCN(Cc2ccccc2)C4)cc1 | – | – | – |
| Stable | Stable | Stable | Stable | O=C(Cc1cc(F)cc(F)c1)N[C@@H](Cc1ccccc1)C(=O)Nc1ccc(-c2cn3c(n2)sc2ccccc23)cc1 | Non-toxic | Toxic | Activity (GTL 16 [7]): Dose-dependent effect; Activity (BT-474 [10]): inactive; Activity (MCF7 [15]): inactive; Activity (HepG2 [17]): Dose-dependent effect |
| Stable | Stable | Stable | Stable | C[C@H](NC(=O)Cc1cc(F)cc(F)c1)C(=O)Nc1ccc(-c2cn3c4c(sc3n2)CCN(Cc2ccccc2)C4)cc1 | – | – | – |
